eIF4H inh: inhibitors of RNA binding by human eIF4H; inhibition, % at 35 µM; 290,000 compounds, 0.94% hits; eIF4H fluorescence polarization binding assay; AID 2012;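 also: calls also rest on retests at 20 µM and on dose response follow-up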
VIM-2 inh: inhibitors of Pseudomonas aeruginosa VIM-2 metallo-beta-lactamase; purified VIM-2, nitrocefin hydrolysis, epi-absorbance fluorescence; inhibition, % at 5.6 µM; 290,000 compounds, 0.89% hits;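 active = inhibition above the mean of all tested compounds plus 3 SD, cutoff set per screening run, cut at about 7.5% in these data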;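 also: red hydrolysis product quenches plate fluorescence so inhibitors raise well fluorescence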
PABP polyA inh: PABP-poly(A) binding inhibition; 290,000 compounds, 1% hits; P11940; AID 2014; PABP-poly(A) RNA binding, fluorescence polarization; calls only at 35 µM;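 also: calls also rest on retests at 20 µM and on dose response follow-up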
Target sequence (P11940 whole entry, looked up): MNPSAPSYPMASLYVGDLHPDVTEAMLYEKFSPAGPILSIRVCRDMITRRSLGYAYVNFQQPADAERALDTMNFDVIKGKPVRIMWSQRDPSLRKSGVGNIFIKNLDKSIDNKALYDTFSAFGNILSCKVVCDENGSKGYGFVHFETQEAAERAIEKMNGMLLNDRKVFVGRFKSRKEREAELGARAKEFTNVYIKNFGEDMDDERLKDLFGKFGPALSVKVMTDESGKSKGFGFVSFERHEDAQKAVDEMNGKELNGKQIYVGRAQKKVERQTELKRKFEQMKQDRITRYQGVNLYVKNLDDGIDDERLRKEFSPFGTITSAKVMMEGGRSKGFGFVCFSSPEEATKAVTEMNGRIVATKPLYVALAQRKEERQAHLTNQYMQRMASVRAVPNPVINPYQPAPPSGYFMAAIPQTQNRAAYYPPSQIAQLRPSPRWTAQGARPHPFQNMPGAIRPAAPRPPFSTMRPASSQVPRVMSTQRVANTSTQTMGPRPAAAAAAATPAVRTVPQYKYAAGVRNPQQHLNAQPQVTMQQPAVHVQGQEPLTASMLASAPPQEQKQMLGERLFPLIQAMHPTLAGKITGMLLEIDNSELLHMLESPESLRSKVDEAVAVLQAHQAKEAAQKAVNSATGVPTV
MLLE-PAM2 inh: inhibitors of microRNA-mediated deadenylation, human PABP1 MLLE binding. P11940. GST-MLLE / FITC-PAM2 fluorescence polarization. inhibition, % at 20 µM. 360,000 compounds, 0.36% hits. AID 588489; in the data active = inhibition above about 35%, passing the limit was not always enough
IMP-1 inhibitor: inhibitors of Pseudomonas aeruginosa IMP-1 metallo-beta-lactamase | purified IMP-1, nitrocefin hydrolysis, epi-absorbance fluorescence | inhibition, % at 5.6 µM | 290,000 compounds, 0.45% hits;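 active = inhibition above the mean plus 3 SD of all compounds in the same screening run, cut at about 4.5% in these data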
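System: purified IMP-1 / Input: IMP-1 dispensed at 0.2 nM / Medium: 50 mM HEPES pH 7.1, 50 µM ZnSO4, 0.05% Brij 35 / Timing: 15 min enzyme–compound preincubation, then 25 min nitrocefin reaction, 25 °C / Technique: plate fluorescence quenching by hydrolysis product, ex 480/em 530 nm / Repeats: singlicate testing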
Of the large screens only hits and unclear results are named; the others gave an inactive call. Most compounds without a hit are left out; they make up all but 2.2% or so of the library. Unless noted, no rule for the calls is given here.

CCCCN(C(=O)CCOc1ccc(OCC)cc1)c1c(N)n(Cc2ccccc2)c(=O)[nH]c1=O	none (no result: eIF4H inh, VIM-2 inh, PABP polyA inh, IMP-1 inhibitor)
CCOc1ccc(NC(=O)CCC(=O)NNC(=O)c2cccc([N+](=O)[O-])c2)cc1	none (no result: eIF4H inh, VIM-2 inh, PABP polyA inh, IMP-1 inhibitor)
CCn1c(CNC(=O)c2ccccc2Br)nnc1SCC(=O)NC1=NCCS1	none
FC(F)(F)c1nc2nc(Cl)c(Cl)nc2[nH]1	none (no result: eIF4H inh, VIM-2 inh, PABP polyA inh, IMP-1 inhibitor)
O=S(=O)(NCC(c1ccco1)N1CCc2ccccc2C1)c1ccc(Br)cc1 (stereo unspecified)	none (no result: eIF4H inh, VIM-2 inh, PABP polyA inh, IMP-1 inhibitor)
c1ccc(-c2nnc(-c3ccccn3)s2)nc1	none
O=C(COc1ncnc2ccccc12)NC1CCCCC1	none (no result: eIF4H inh, VIM-2 inh, PABP polyA inh, IMP-1 inhibitor)
CCOc1ccc([N+](=O)[O-])cc1CNC1CCCCCCC1	IMP-1 inhibitor 39
COc1cc(NS(=O)(=O)c2ccc(NC(=S)NC(=O)c3sc4cc(F)ccc4c3Cl)cc2)nc(OC)n1	MLLE-PAM2 inh 41
COc1nccnc1NS(=O)(=O)c1ccc(NC(=S)NC(=O)c2ccc(F)cc2)cc1	MLLE-PAM2 inh 49
Cc1ccccc1OC(C)C(=O)Nc1ccc(S(=O)(=O)Nc2nccs2)cc1 (stereo unspecified)	none
Cn1nc(C(=O)N2CCN(c3ccc([N+](=O)[O-])cc3)CC2)c2c1-c1ccccc1S(=O)(=O)C2	none
CN(C)Cc1c(O)c(Cl)cc2c3c(c(=O)oc12)CCCC3	eIF4H inh 64, PABP polyA inh active
O=C(CCS(=O)(=O)c1ccc(Br)cc1)NCc1ccco1	eIF4H inh 80.8, IMP-1 inhibitor 19.9
O=c1c(Cl)c(O)c2cccc3c4ccccc4n1c23	VIM-2 inh 9.4
O=C(NCc1cccc(Cl)c1)c1cnccn1	eIF4H inh 34
CN(/N=C/c1ccc(O)cc1O)c1ncc(C(F)(F)F)cc1Cl	none
Cc1cc(Cl)ccc1OCC(=O)N/N=C/c1ccncc1	none
Cc1oc2ccc(O)cc2c1C(=O)c1ccc([N+](=O)[O-])cc1	eIF4H inh active, PABP polyA inh active
O=C(Cc1cccs1)NCc1cccc(F)c1	none
CCn1c(CSc2nnc3ccccn23)nc2cc(C(=O)O)ccc21	eIF4H inh 129, PABP polyA inh active
N#C/C=C1/NC(=O)c2ccccc2S1	eIF4H inh inconclusive, VIM-2 inh 9.1, PABP polyA inh inconclusive
CCOC(=O)c1cnc(COc2ccc(OC)cc2)[nH]c1=O	none
O=[N+]([O-])c1c(NCCCO)cc(SCc2ccco2)c2nonc12	eIF4H inh inconclusive, MLLE-PAM2 inh 41
CCCCNC(=S)Nc1ccc(OC)nc1	eIF4H inh inconclusive, MLLE-PAM2 inh 41
CCN(CC)c1ccc(NC2=C(Cl)C(=O)c3ccccc3C2=O)cc1	MLLE-PAM2 inh 45
O=C(Nc1cc(-c2ccccc2)[nH]n1)c1ccccc1F	none
CS(=O)(=O)c1ccc2nc(NC(=O)c3ccc(NS(=O)(=O)c4cccc([N+](=O)[O-])c4)cc3)sc2c1	none
O=C(OCc1cc(=O)n2c(n1)sc1ccccc12)c1ccc2c(=O)n3c(nc2c1)CCC3	eIF4H inh 75, PABP polyA inh active (no result: VIM-2 inh, IMP-1 inhibitor)
O=C(COC(=O)c1cccc(S(=O)(=O)N2CCc3ccccc3C2)c1)NCc1ccco1	eIF4H inh 87, PABP polyA inh active
Cc1sc(-c2ccncc2)nc1OC(=O)c1ccc(F)cc1F	IMP-1 inhibitor 10
O=C(Nc1ccc(Cl)c(C(F)(F)F)c1)C1CCCN(S(=O)(=O)c2cnc[nH]2)C1 (stereo unspecified)	IMP-1 inhibitor 6.6
COc1ccc(CNC(=O)C(c2ccco2)N(Cc2cccs2)C(=O)Cc2cccs2)cc1 (stereo unspecified)	none
CCOc1ccc(NC(=O)C2CCC(C)(C(=O)O)C2(C)C)cc1 (stereo unspecified)	eIF4H inh 130, PABP polyA inh inconclusive
COc1ccc(-c2cc(C(F)(F)F)n3ncc(C(=O)NCc4ccco4)c3n2)cc1	VIM-2 inh 8.2
Cc1ccc(-c2c(C(=O)N/N=C/c3ccsc3)nnn2-c2nonc2N)cc1	none
Cc1ccsc1C=Nc1ccc(O)cc1	eIF4H inh 51
COc1cc(-c2nnc3sc(-c4ccncc4)nn23)cc(OC)c1OC	none (no result: eIF4H inh, VIM-2 inh, PABP polyA inh, IMP-1 inhibitor)
CCCCC(=O)c1ccc(O)cc1	none
Cc1[nH]c2ccccc2c1/C=C/C(=O)c1ccncc1	eIF4H inh 72, VIM-2 inh 8.5, PABP polyA inh active
COc1ccc(/C=C/C(=O)NC(=S)Nc2ccc(S(=O)(=O)Nc3nccnc3OC)cc2)cc1	MLLE-PAM2 inh 38
Cc1ccc(-n2c(C)cc(C(=O)CN3CCOCC3)c2C)cc1C	eIF4H inh active, PABP polyA inh active
COc1ccc(-c2nnc3ccc(SC)nn23)cc1	VIM-2 inh 8.2
CCc1ccc(N=C2NC(=O)/C(=C/c3cc(Br)c(OCC(=O)O)c(OC)c3)S2)cc1	eIF4H inh 81
Cc1ccccc1NC(=O)COC(=O)COc1ccc2ccc(=O)oc2c1	none (no result: eIF4H inh, VIM-2 inh, PABP polyA inh, IMP-1 inhibitor)
O=C1c2cccnc2C(=O)N1Cc1ccc(S(=O)(=O)N2CCN(c3ccc(Cl)cc3)CC2)cc1	VIM-2 inh 8.5
COC(=O)[C@@H](Cc1ccc(O)cc1)NC(=O)[C@H]1CCC(=O)N1C(=O)OCc1ccccc1	none
O=C(O)CCCC1(C(=O)O)CCCC1	none (no result: eIF4H inh, VIM-2 inh, PABP polyA inh, IMP-1 inhibitor)
Cc1sc2nc(SCC(=O)N3CCN(CCO)CC3)n(-c3ccccc3)c(=O)c2c1C	VIM-2 inh 24
O=C(C1COc2ccccc2O1)N1CCCC1 (stereo unspecified)	none
CC1CC(C)CN(S(=O)(=O)c2ccc(C(C)(C)C)cc2)C1 (stereo unspecified)	PABP polyA inh active
CCc1ccc(/C=C2\SC(=S)N(CCCC(=O)N3CCN(C)CC3)C2=O)cc1	none (no result: eIF4H inh, VIM-2 inh, PABP polyA inh, IMP-1 inhibitor)
C[C@@H]1CN([C@@H](C)CO)S(=O)(=O)c2ccc(Br)cc2O[C@H]1CN(C)C(=O)C1CCOCC1	none (no result: eIF4H inh, VIM-2 inh, PABP polyA inh, IMP-1 inhibitor)
COc1ccc(NC(=O)CCS(=O)(=O)c2ccc(Br)s2)cc1	eIF4H inh 91.4
O=C(NC1CCOCC1)C1CCC(=O)N(CCc2ccc(Cl)cc2)C1 (stereo unspecified)	none
COc1ccc(C(=O)Nc2ccc(N3CCN(C(=O)C(C)C)CC3)cc2)cc1[N+](=O)[O-]	none
O=C(Nc1ccc(F)cc1)c1cc2cc(Cl)ccc2[nH]1	none
COCCn1c(C)cc(C(=O)COC(=O)c2cc3c(s2)CCC3)c1C	eIF4H inh 91, PABP polyA inh active
CSc1nc(N2CCOCC2)c2sccc2n1	VIM-2 inh 8.1
S=C(c1ccc(-c2ccccc2Cl)o1)N1CCOCC1	MLLE-PAM2 inh 41
CC1CCCC(C)N1C(=O)CSc1nnc(COc2ccc(F)cc2)o1 (stereo unspecified)	none
CCOC(=O)N1CCN(C(=O)COC(=O)c2ccc([N+](=O)[O-])cc2Cl)CC1	none (no result: eIF4H inh, VIM-2 inh, PABP polyA inh, IMP-1 inhibitor)
Cc1ccc2cc(C#N)c(N3CCCC3)nc2c1C	none
COC(=O)c1cc2n3ccccc3c(C)c(-c3ccccc3)c-2c1C(=O)OC	eIF4H inh 130, PABP polyA inh active, MLLE-PAM2 inh 47
CC(C)CC(=O)Nc1cccc2c1C(=O)N(c1ccccc1)C2=O	IMP-1 inhibitor 7.5
CCCCOc1ccc(NC(=O)CN2CCN(Cc3ccccc3)CC2)cc1	none
